Screening data (PubChem)
Rce1 inh: inhibitors of yeast Ras-converting enzyme. actives 0.27% (n = 290,000). yeast membranes, quenched prenylated peptide cleavage fluorescence. calls only. Q03530;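 active means fall in fluorescence gain of 50% or more versus controls, with final raw signal at or below 3038400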;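 further: plate controls were neutral control wells for no effect and wells lacking membranes for full effect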
FXIa inh: inhibitors of human coagulation factor XIa | P03951 | purified FXIa, Boc-Glu-Ala-Arg-AMC fluorogenic substrate | inhibition, % at 5 µM | actives 0.14% (n = 220,000);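 active means inhibition of at least 40%; inactive means inhibition below 40%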;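 further: fluorescence of freed AMC excited at 355 nm; 0% = enzyme without compound and 100% = no enzyme blank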
Target sequence (P03951 19-387 limits assumed): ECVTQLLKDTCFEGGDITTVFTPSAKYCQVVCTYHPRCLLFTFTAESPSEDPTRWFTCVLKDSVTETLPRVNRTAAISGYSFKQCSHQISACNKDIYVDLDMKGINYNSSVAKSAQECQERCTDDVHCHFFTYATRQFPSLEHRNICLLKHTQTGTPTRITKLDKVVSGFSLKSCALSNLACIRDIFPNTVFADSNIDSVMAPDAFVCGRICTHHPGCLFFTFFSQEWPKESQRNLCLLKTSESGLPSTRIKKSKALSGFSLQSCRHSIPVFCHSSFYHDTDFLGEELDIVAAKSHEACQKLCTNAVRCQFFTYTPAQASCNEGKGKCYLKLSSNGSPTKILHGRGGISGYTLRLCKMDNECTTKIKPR
Target sequence (P03951 388-625 limits assumed): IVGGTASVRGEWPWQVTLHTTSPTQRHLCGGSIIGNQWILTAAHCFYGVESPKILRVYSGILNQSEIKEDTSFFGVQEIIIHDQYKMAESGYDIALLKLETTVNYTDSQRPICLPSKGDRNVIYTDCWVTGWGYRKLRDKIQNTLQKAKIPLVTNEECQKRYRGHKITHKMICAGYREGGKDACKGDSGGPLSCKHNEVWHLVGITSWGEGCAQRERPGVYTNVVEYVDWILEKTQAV
Fh CTSL1 inh: blocks F. hepatica cathepsin L1 in PFM18AAP counter-screen; AID 1906; actives 0.49% (n = 300,000); recombinant F. hepatica cathepsin L1, Z-Leu-Arg-MCA fluorescence; inhibition, % at 5.96 µM;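 active means inhibition above the mean of all tested compounds plus 3 SD, set per screening campaign, cut at about 17% in these data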;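 further: 0% = plate median of test compound wells and 100% = 1 µM Z-Phe-Ala-diazomethylketone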
FXIIa inh 1536: factor XIIa (human) inhibition | P00748 | purified FXIIa, Boc-QGR-AMC fluorogenic substrate, 2 h | inhibition, % at 5 µM | actives 0.3% (n = 220,000) | AID 800; in the data active means inhibition above about 40%;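 further: 0% = enzyme with no compound and 100% = blank without enzyme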
thrombin 1536: inhibitors of human thrombin; alpha-thrombin, Boc-VPR-AMC fluorogenic substrate cleavage; inhibition, % at 5 µM; actives 0.26% (n = 220,000); AID 1046;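 active means inhibition at or above 40%; inactive means inhibition below 40%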;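 further: 0% = enzyme with no compound and 100% = wells without enzyme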
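Test system: human alpha-thrombin protein / Dosing: one concentration per compound, 5 µM, with 0.2% DMSO / Medium: pH 7.5 Tris-saline with Tween 20 / Benchmarks: no-compound enzyme wells and no-enzyme blanks / Read-out basis: percent inhibition of thrombin substrate cleavage / Timing: reaction at room temperature / Measured by: fluorescence, ex 355 nm, em 460 nm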
KLK5 inh: inhibitors of human kallikrein 5; AID 873; actives 0.59% (n = 210,000); recombinant hK5, fluorogenic AMC substrate cleavage; inhibition, % at 5 µM; Q9Y337;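 active means inhibition of 40% or more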;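 further: 0% = enzyme controls without compound and 100% = no-enzyme blanks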
Numbers without * were called inactive; i = inactive; . = no result shown; + = active, no number. In the library only some 1.4% were active in any assay of this set; here they are far more common.

SMILES	Rce1 inh	FXIa inh	Fh CTSL1 inh	FXIIa inh 1536	thrombin 1536	KLK5 inh
CCn1c(C)nc2cc(C(=O)NNC(=S)Nc3ccc(C)cc3)ccc21	i	31.2	4.3	51.4*	42.8*	16.6
Cc1cccc(NC(=O)CN(C2=NC3CS(=O)(=O)CC3S2)c2ccccc2F)c1 (stereo unspecified)	i	.	-4.3	.	.	.
Clc1ccc(CSc2nnnn2-c2ccc3c(c2)OCO3)c(Cl)c1	i	-1.3	5.3	1.0	-0.9	1.3
COc1ccc2cc(C(=O)C3CCCN(C(=O)c4cc(=O)n(C)c(=O)n4C)C3)ccc2c1 (stereo unspecified)	+	-4.8	-0.1	7.5	-7.4	-1.6
N#C/C(=C\c1ccncc1)c1nc2ccccc2[nH]1	i	-1.4	.	1.1	-7.4	-5.5
CC(C)c1c(C(=O)N/N=C/c2ccc(OCc3ccc(F)cc3)cc2)nnn1-c1nonc1N	i	.	0.3	.	.	.
O=C(N/N=C/c1ccc(-c2ccccc2Cl)o1)c1ccccc1	i	1.7	1.3	14.8	7.3	-0.9
CN(C)c1ccc(CNc2nc(-c3ccccc3)nn2S(C)(=O)=O)cc1	i	-8.3	0.2	3.3	-7.1	-11.5
Nn1c(SCC(=O)Nc2ccc(F)cc2F)nnc1-c1cccnc1	i	9.8	0.1	33.8	34.0	41.0*
Cc1cc2nn(-c3cccc4ccccc34)nc2cc1NC(=O)c1cccs1	+	8.7	3.5	9.8	2.1	-10.9
CCOC(=O)C1CCN(C2CCN(C(=O)c3oc4c(C)c(C)ccc4c3C)CC2)CC1	i	.	-1.7	.	.	.
Cc1ccc(C(=O)N2N=C(c3ccccc3O)CC2c2ccccc2)cc1 (stereo unspecified)	+	.	4.0	.	.	.
COc1cc(OC)c(/C=N/NC(=O)c2ccc(Cn3nc([N+](=O)[O-])cc3C)cc2)c(OC)c1	i	-4.1	4.5	-3.6	-9.2	-3.5
O=C(c1cccc(Br)c1)N1CCN(S(=O)(=O)N2CCCCC2)CC1	i	.	-5.1	.	.	.
CC(C)[C@H](NC(=O)c1ccco1)C(=O)OCC(=O)c1ccc2c(c1)NC(=O)CO2	i	0.3	-17.4	7.6	0.1	2.9
O=C(NCC1CCCO1)c1cc(S(=O)(=O)N2CCOCC2)c(Cl)cc1Cl (stereo unspecified)	i	.	.	.	.	.
[O-][n+]1cccc2ncc3cscc3c21	i	4.9	-3.4	15.2	-4.2	-15.2
O=C(c1ccc(N2CCCCC2)c([N+](=O)[O-])c1)N(c1ccccn1)c1ccccn1	i	0.8	-9.1	9.1	42.6*	2.7
COc1ccc(C2/C=C\CN(C(=O)C3CC3)[C@H](Cc3ccccc3)C(=O)N2Cc2ccc(F)cc2)cc1 (stereo partly specified)	i	1.1	-0.5	8.6	-1.1	3.5
Cc1ccc(NC(=O)/C(CN(C)C)=N\O)cc1	i	16.2	0.7	41.9*	-1.2	10.8
N#Cc1c(N2CCN(C(=O)c3ccccc3Cl)CC2)nc(-c2ccccc2)c2c1CCCC2	i	4.2	-2.0	12.5	-0.5	-34.6
O=C(NCCc1ccc(O)c(O)c1)C1COc2ccccc2O1 (stereo unspecified)	i	.	4.2	.	.	.
COc1ccc(-n2nc(C(=O)NCC(=O)N(C)Cc3ccccc3)c3ccccc3c2=O)cc1	+	.	1.1	.	.	.
COC(=O)c1ccc(OCC(=O)c2cccc(OC)c2)cc1	i	1.8	0.8	8.7	-4.6	-15.1
Cc1ccc(NC(=O)CCl)cc1S(=O)(=O)N1CCCCCC1	i	4.5	58.5*	7.7	.	-1.1
SMILES	Rce1 inh	FXIa inh	Fh CTSL1 inh	FXIIa inh 1536	thrombin 1536	KLK5 inh
CC1CCN(C(=O)COC(=O)CSc2ccc(C(N)=O)cc2[N+](=O)[O-])CC1	i	.	-5.7	.	.	.
O=C(O)c1cc2c(ccc3ccccc32)oc1=O	+	-18.5	2.0	-8.8	-12.1	-326.0
O=c1c(Cc2c(F)cccc2Cl)c(O)ccn1CC1CCCO1 (stereo unspecified)	i	-2.6	-4.5	4.7	-2.1	-8.1
CCOC(=O)C1(CCOC)CCN(C(=O)c2sccc2C)CC1	+	-0.8	11.7	4.1	-6.6	0.8
COc1ccc(-c2cc([C@H]3[C@@H]4C=CCC[C@@]4(C)C(=O)N3Cc3ccccc3)ccc2F)cc1	i	20.1	2.6	13.7	10.9	41.9*
COc1ccc(-n2nc(C(=O)NCC(=O)O)c3ccccc3c2=O)cc1	i	.	-4.0	.	.	.
